From ChEMBL document CHEMBL1126731, “Structure-activity relationship studies with symmetric naphthalenesulfonic acid derivatives. Synthesis and influence of spacer and naphthalenesulfonic acid moiety on anti-HIV-1 activity” (J Med Chem, 1993)

Legend:
[1] = tested on: Human immunodeficiency virus 1; assay: Antiviral activity against HIV-1 (HTLV-IIIB) in MT-4 cells; type: functional, organism-based; details: Human immunodeficiency virus 1, MT4
In short: (§1)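 MT-4 cells were infected with the HIV-1 strain named in the line and cultured with the test compound for 4 days. Viable cells were then counted by the MTT method. EC50 is the 50% effective antiviral concentration and CC50 the 50% cytotoxic concentration, each the mean of at least two separate experiments.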

MT4 [2] = assay: Antiviral activity against HIV-1 in MT-4 cells was evaluated by using a clinical strain (HE); type: functional, cell-based; details: Homo sapiens; in short: as §1
MOLT-4 [3] = assay: Percentage inhibition of HIV-1-induced giant cell (syncytia) formation using MOLT-4 cell at 20 uM; type: functional; details: Homo sapiens
In short: (§2)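 MOLT-4 cells (5×10^4/well) were cocultured with an equal number of chronically infected MOLT-4/HTLV-III_B cells at various compound concentrations for 24 h. Cell clusters were then broken by gentle pipetting, and giant cells were counted under the microscope.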

MOLT-4 [4] = assay: Percentage inhibition of HIV-1-induced giant cell (syncytia) formation using MOLT-4 cell at 4 uM; type: functional; details: Homo sapiens; in short: as §2
MOLT-4 [5] = assay: Percentage inhibition of HIV-1-induced giant cell (syncytia) formation using MOLT-4 cell at 100 uM; type: functional; details: Homo sapiens; in short: as §2
MOLT-4 [6] = assay: Percentage inhibition of HIV-1-induced giant cell (syncytia) formation using MOLT-4 cell at 0.8 uM; type: functional; details: Homo sapiens; in short: as §2
MT4 [7] = assay: Cytotoxicity against HIV-1 in MT-4 cells was evaluated by using a clinical strain (HE); type: functional; details: Homo sapiens; in short: as §1
[8] = tested on: Human immunodeficiency virus 1; assay: Cytotoxicity against HIV-1 (HTLV-IIIB) in MT-4 cells; type: functional; details: Human immunodeficiency virus 1, MT4; in short: as §1
MOLT-4 [9] = assay: Inhibition of HIV-1-induced giant cell (syncytia) formation using MOLT-4 cell; type: functional, cell-based; details: Homo sapiens; in short: as §2
MOLT-4 [10] = assay: Percentage inhibition of HIV-1-induced giant cell (syncytia) formation using MOLT-4 cell at 500 uM; type: functional; details: Homo sapiens; in short: as §2
[11] = tested on: Human immunodeficiency virus 1; assay: Antiviral concentration against HIV-1 (HTLV-IIIB) in peripheral blood lymphocytes; type: functional, organism-based
[12] = tested on: Human immunodeficiency virus 1; assay: Cytotoxic concentration against HIV-1 (HTLV-IIIB) in peripheral blood lymphocytes; type: functional

| EC50 [1] [µM] | Compound | CC50 [8] [µM] | also measured |
| --- | --- | --- | --- |
| 43 | O=S(=O)(O)c1ccc2cc(OS(=O)(=O)c3ccc(-c4ccc(S(=O)(=O)Oc5cc6ccc(S(=O)(=O)O)cc6cc5S(=O)(=O)O)cc4)cc3)c(S(=O)(=O)O)cc2c1 | > 500 | – |
| 143 | O=C(CCCCCC(=O)Nc1ccc(S(=O)(=O)O)c2cccc(S(=O)(=O)O)c12)Nc1ccc(S(=O)(=O)O)c2cccc(S(=O)(=O)O)c12 | > 500 | – |
| 41 | O=S(=O)(O)c1ccc2cc(NS(=O)(=O)c3ccc(-c4ccc(S(=O)(=O)Nc5cc6ccc(S(=O)(=O)O)cc6cc5S(=O)(=O)O)cc4)cc3)c(S(=O)(=O)O)cc2c1 | > 500 | – |
| > 168 | O=S(=O)(O)c1cc(S(=O)(=O)O)c2cc(OS(=O)(=O)c3cccc4c(S(=O)(=O)Oc5ccc6cc(S(=O)(=O)O)cc(S(=O)(=O)O)c6c5)cccc34)ccc2c1 | > 500 | – |
| 11 | O=C(O)c1cc(NS(=O)(=O)c2cc(S(=O)(=O)Nc3cc(C(=O)O)c(O)c(S(=O)(=O)O)c3)cc(S(=O)(=O)Nc3cc(C(=O)O)c(O)c(S(=O)(=O)O)c3)c2)cc(S(=O)(=O)O)c1O | > 500 | – |
| > 500 | O=C(CCC(=O)Nc1ccc(S(=O)(=O)O)c2ccccc12)Nc1ccc(S(=O)(=O)O)c2ccccc12 | > 500 | – |
| 44 | O=C(CCCCCCCCCCC(=O)Nc1cc(S(=O)(=O)O)cc2cc(S(=O)(=O)O)cc(O)c12)Nc1cc(S(=O)(=O)O)cc2cc(S(=O)(=O)O)cc(O)c12 | 430 | EC50 (MT4 [2]): 12.5 µM; inhibition at 20 µM (MOLT-4 [3]): 40%; inhibition at 4 µM (MOLT-4 [4]): 11%; inhibition at 100 µM (MOLT-4 [5]): 100%; inhibition at 0.8 µM (MOLT-4 [6]): 0%; CC50 (MT4 [7]): > 100 µM; IC50 (MOLT-4 [9]): 26 µM; inhibition at 500 µM (MOLT-4 [10]): 100% |
| 57 | Cc1cc(C)c(S(=O)(=O)Nc2cc(C(=O)O)c(O)c(S(=O)(=O)O)c2)c(C)c1S(=O)(=O)Nc1cc(C(=O)O)c(O)c(S(=O)(=O)O)c1 | > 500 | – |
| 8.3 | O=S(=O)(O)c1cc(O)c2c(NS(=O)(=O)c3ccc(-c4ccc(S(=O)(=O)Nc5cc(S(=O)(=O)O)cc6cc(S(=O)(=O)O)cc(O)c56)cc4)cc3)cc(S(=O)(=O)O)cc2c1 | 320 | EC50 [11]: 9.2 µM; CC50 [12]: 38 µM |
| > 500 | Nc1ccc2cc(S(=O)(=O)O)cc(S(=O)(=O)O)c2c1 | > 500 | – |
| > 500 | O=C(CCCCCCC(=O)Nc1ccc(S(=O)(=O)O)c2ccccc12)Nc1ccc(S(=O)(=O)O)c2ccccc12 | > 500 | – |
| > 500 | O=S(=O)(O)c1cc(S(=O)(=O)O)c2cc(O)ccc2c1 | > 500 | – |

The remaining lines, values behind:

| Compound | EC50 [1] [µM] | CC50 [8] [µM] | also measured |
| --- | --- | --- | --- |
| O=C(O)c1cc(NS(=O)(=O)c2ccc(-c3ccc(S(=O)(=O)Nc4cc(C(=O)O)c(O)c(S(=O)(=O)O)c4)cc3)cc2)cc(S(=O)(=O)O)c1O | 52.5 | 247 | EC50 (MT4 [2]): 7.5 µM; inhibition at 20 µM (MOLT-4 [3]): 22%; inhibition at 4 µM (MOLT-4 [4]): 0%; inhibition at 100 µM (MOLT-4 [5]): 94%; inhibition at 0.8 µM (MOLT-4 [6]): 3%; CC50 (MT4 [7]): > 100 µM; IC50 (MOLT-4 [9]): 37 µM; inhibition at 500 µM (MOLT-4 [10]): 100% |
| O=S(=O)(O)c1cc(S(=O)(=O)O)c2cc(OS(=O)(=O)c3ccc(-c4ccc(S(=O)(=O)Oc5ccc6cc(S(=O)(=O)O)cc(S(=O)(=O)O)c6c5)cc4)cc3)ccc2c1 | 40 | 224 | – |
| O=C(CCCCCCC(=O)Nc1cc(S(=O)(=O)O)cc2cc(S(=O)(=O)O)cc(O)c12)Nc1cc(S(=O)(=O)O)cc2cc(S(=O)(=O)O)cc(O)c12 [listing 1 of 2 here] | 2.9 | 360 | inhibition at 20 µM (MOLT-4 [3]): 96%; inhibition at 4 µM (MOLT-4 [4]): 31%; inhibition at 100 µM (MOLT-4 [5]): 100%; EC50 [11]: 1.3 µM; CC50 [12]: 20 µM; inhibition at 0.8 µM (MOLT-4 [6]): 6%; IC50 (MOLT-4 [9]): 6.4 µM; inhibition at 500 µM (MOLT-4 [10]): 100% |
| Nc1ccc(S(=O)(=O)O)c2cccc(S(=O)(=O)O)c12 | > 500 | > 500 | – |
| O=C(CCCCCCCCCCC(=O)Nc1ccc(S(=O)(=O)O)c2cccc(S(=O)(=O)O)c12)Nc1ccc(S(=O)(=O)O)c2cccc(S(=O)(=O)O)c12 | 46 | > 500 | – |
| O=C(CCCCCCCCC(=O)Nc1ccc(S(=O)(=O)O)c2cccc(S(=O)(=O)O)c12)Nc1ccc(S(=O)(=O)O)c2cccc(S(=O)(=O)O)c12 | 66.5 | > 500 | – |
| O=C(CCCCCCC(=O)Nc1ccc(S(=O)(=O)O)c2cccc(S(=O)(=O)O)c12)Nc1ccc(S(=O)(=O)O)c2cccc(S(=O)(=O)O)c12 | 242 | > 500 | – |
| O=C(CCCCCCCCC(=O)Nc1ccc(S(=O)(=O)O)c2ccccc12)Nc1ccc(S(=O)(=O)O)c2ccccc12 | > 500 | > 500 | – |
| O=S(=O)(O)c1cc(S(=O)(=O)O)c2cc(NS(=O)(=O)c3cccc4c(S(=O)(=O)Nc5ccc6cc(S(=O)(=O)O)cc(S(=O)(=O)O)c6c5)cccc34)ccc2c1 | 14 | > 500 | – |
| O=S(=O)(O)c1cc(S(=O)(=O)O)c2cc(NS(=O)(=O)c3ccc(-c4ccc(S(=O)(=O)Nc5ccc6cc(S(=O)(=O)O)cc(S(=O)(=O)O)c6c5)cc4)cc3)ccc2c1 | 29.5 | > 500 | EC50 (MT4 [2]): 8.1 µM; inhibition at 20 µM (MOLT-4 [3]): 34%; inhibition at 4 µM (MOLT-4 [4]): 21%; inhibition at 100 µM (MOLT-4 [5]): 100%; inhibition at 0.8 µM (MOLT-4 [6]): 6%; CC50 (MT4 [7]): > 100 µM; IC50 (MOLT-4 [9]): 29 µM; inhibition at 500 µM (MOLT-4 [10]): 100% |
| O=C(Nc1ccc(S(=O)(=O)O)c2cccc(S(=O)(=O)O)c12)c1ccc(C(=O)Nc2ccc(S(=O)(=O)O)c3cccc(S(=O)(=O)O)c23)cc1 | > 197 | > 500 | – |
| O=C(O)c1cc(NS(=O)(=O)c2cccc3c(S(=O)(=O)Nc4cc(C(=O)O)c(O)c(S(=O)(=O)O)c4)cccc23)cc(S(=O)(=O)O)c1O | 52.5 | > 500 | – |
| O=C(CCCCCCCCC(=O)Nc1cc(S(=O)(=O)O)cc2cc(S(=O)(=O)O)cc(O)c12)Nc1cc(S(=O)(=O)O)cc2cc(S(=O)(=O)O)cc(O)c12 [listing 1 of 2 here] | 3.9 | > 100 | inhibition at 20 µM (MOLT-4 [3]): 35%; inhibition at 4 µM (MOLT-4 [4]): 30%; inhibition at 100 µM (MOLT-4 [5]): 100%; inhibition at 0.8 µM (MOLT-4 [6]): 0%; IC50 (MOLT-4 [9]): 29 µM; inhibition at 500 µM (MOLT-4 [10]): 100% |
| O=S(=O)(O)c1cccc2ccc(OS(=O)(=O)c3cccc4c(S(=O)(=O)Oc5ccc6cccc(S(=O)(=O)O)c6c5)cccc34)cc12 | > 55 | 144 | – |
| O=S(=O)(O)c1cccc2ccc(OS(=O)(=O)c3ccc(-c4ccc(S(=O)(=O)Oc5ccc6cccc(S(=O)(=O)O)c6c5)cc4)cc3)cc12 | > 100 | 100 | – |
| Nc1cc(S(=O)(=O)O)cc2cc(S(=O)(=O)O)cc(O)c12 | > 529 | > 529 | – |
| O=C(CCCCCCC(=O)Nc1cc(S(=O)(=O)O)cc2cc(S(=O)(=O)O)cc(O)c12)Nc1cc(S(=O)(=O)O)cc2cc(S(=O)(=O)O)cc(O)c12 [listing 2 of 2 here] | – | – | EC50 (MT4 [2]): 2.2 µM; CC50 (MT4 [7]): > 100 µM |
| O=C(CCCCCCCCC(=O)Nc1cc(S(=O)(=O)O)cc2cc(S(=O)(=O)O)cc(O)c12)Nc1cc(S(=O)(=O)O)cc2cc(S(=O)(=O)O)cc(O)c12 [listing 2 of 2 here] | – | – | EC50 (MT4 [2]): 3.9 µM; CC50 (MT4 [7]): > 100 µM |
| Nc1ccc(S(=O)(=O)O)c2ccccc12 | > 500 | > 500 | – |
| Cc1ccc(C(=O)Nc2ccc(S(=O)(=O)O)c3cc(S(=O)(=O)O)cc(S(=O)(=O)O)c23)cc1NC(=O)c1cccc(NC(=O)Nc2cccc(C(=O)Nc3cc(C(=O)Nc4ccc(S(=O)(=O)O)c5cc(S(=O)(=O)O)cc(S(=O)(=O)O)c45)ccc3C)c2)c1 [SURAMIN HEXASODIUM] | 8.2 | 250 | – |
| Cc1ccc(C(=O)Nc2ccc(S(=O)(=O)O)c3cc(S(=O)(=O)O)cc(S(=O)(=O)O)c23)cc1NC(=O)c1cccc(NC(=O)Nc2cccc(C(=O)Nc3cc(C(=O)Nc4ccc(S(=O)(=O)O)c5cc(S(=O)(=O)O)cc(S(=O)(=O)O)c45)ccc3C)c2)c1 [SURAMIN] | – | – | EC50 (MT4 [2]): 8 µM; CC50 (MT4 [7]): 47 µM |
